The list is not random: actives were taken first. Their share in the collection is about 3.4%.
PolyA inhibitor: polyadenylation inhibitors in yeast reporter cells, primary screen, luminescence, S. cerevisiae; S. cerevisiae SKY197-pL101 polyadenylation reporter, beta-gal luminescence; efflux-impaired pdr1/pdr3 knockout yeast; score 100 = 6 SD above DMSO; activity score, % at 12 µM; 0.02% of 300,000 active; AID 1875, 2009;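 active means lowest replicate activity score at least 50, where 100 means six control SD above control mean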;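 further: yeast exposed to compound for 9 h at 30 °C; higher score means more reporter readthrough which indicates perturbed polyadenylation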
Arrestin-AP2 inh: inhibitors of beta-arrestin/AP2 binding, primary screen, biochemical, GPCR trafficking, flow cytometry; beta-arrestin 1 C-terminal peptide binding to AP2 beta2-adaptin appendage (human); FITC-arrestin peptide / GST-AP2 beads; AP2 beta2 appendage carries R879A mutation; inhibition, % at 10 µM; 0.31% of 340,000 active; AID 504490, 2011;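 active means inhibition above a set limit, near 3 SD of compounds lacking own fluorescence, cut at about 54% in these data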;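 further: plate controls were DMSO wells for no effect and 5 µM unlabelled arrestin peptide for full effect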
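System: GST-AP2 R879A bound to glutathione beads, E. coli-expressed. Also added: 50 nM FITC-arrestin peptide. Schedule: compound with beads 12 min RT, then probe 1 h RT. Signal: bead flow cytometry, FITC channel. Read-out basis: percent response.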
UCH37 inh: inhibitors of human UCH37 deubiquitinase, primary screen, biochemical, Ub-AMC cleavage, fluorescence | Ubiquitin carboxyl-terminal hydrolase isozyme L5 (Homo sapiens), Q9Y5K5 | purified proteasome/UCH37 | inhibition, % (no concentration beside the values) | 0.33% of 330,000 active | AID 588478, 2011;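 active means mean inhibition over replicate wells above about 20%, limit read from the data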;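 further: 0% = compound-free wells with enzyme and 100% = wells lacking proteasome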
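Material: Human UCH37 enzyme supplied as purified proteasome complex | Schedule: 30 min compound-proteasome preincubation then 25 min substrate reaction, room temperature | Detection: AMC fluorescence from Ub-AMC cleavage, excitation 355 nm, emission 460 nm | Benchmarks: Wells without proteasome as full block, compound-free enzyme plus substrate as uninhibited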
APOBEC3G inh: APOBEC3G DNA deaminase inhibitors, primary screen, biochemical, fluorescence, single-stranded DNA substrate, uHTS | DNA dC->dU-editing enzyme APOBEC-3G (Homo sapiens), Q9HC16 | recombinant A3G, ssDNA deamination FAM/TAMRA fluorescence | inhibition, % at 20 µM | 0.28% of 330,000 active;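 active means inhibition of at least 40% at 20 µM, with no more than 30% in the related APOBEC3A deaminase screen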;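 further: plate controls were DMSO wells with A3G for no effect and wells lacking A3G enzyme for full effect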
Target sequence (Q9HC16 whole entry, looked up): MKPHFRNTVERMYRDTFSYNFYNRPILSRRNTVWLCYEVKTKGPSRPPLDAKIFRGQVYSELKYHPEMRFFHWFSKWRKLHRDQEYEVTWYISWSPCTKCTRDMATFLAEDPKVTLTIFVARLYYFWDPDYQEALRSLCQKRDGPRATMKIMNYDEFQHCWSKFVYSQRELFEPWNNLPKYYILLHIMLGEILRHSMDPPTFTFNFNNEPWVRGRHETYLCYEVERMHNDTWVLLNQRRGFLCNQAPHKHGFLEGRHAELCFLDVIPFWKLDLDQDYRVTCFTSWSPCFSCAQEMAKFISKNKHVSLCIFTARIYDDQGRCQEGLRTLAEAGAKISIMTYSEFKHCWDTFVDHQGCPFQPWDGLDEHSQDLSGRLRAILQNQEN
AHR activator: AHR activators, primary screen, cell-based, luminescence, luciferase reporter, human | Aryl hydrocarbon receptor (Homo sapiens), P35869 | AHR-responsive luciferase reporter cells | activation, % at 5 µM | 2.5% of 320,000 active | AID 2796, 2010; in the data active means activation above about 47%;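 further: 0% = vehicle wells and 100% = reference agonist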
APOBEC3A inh: APOBEC3A ssDNA deaminase inhibitors, primary screen, selectivity assay for APOBEC3G inhibitor project, biochemical, FAM/TAMRA oligo cleavage fluorescence; inhibition, % at 20 µM; recombinant A3A, FAM/TAMRA ssDNA deamination fluorescence; 0.41% of 330,000 active;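 active means at least 40% inhibition at 20 µM here, with at most 30% in a related deaminase screen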;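 further: plate controls were A3A with DMSO for no effect and wells lacking A3A enzyme for full effect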
Target sequence (P31941 whole entry, looked up): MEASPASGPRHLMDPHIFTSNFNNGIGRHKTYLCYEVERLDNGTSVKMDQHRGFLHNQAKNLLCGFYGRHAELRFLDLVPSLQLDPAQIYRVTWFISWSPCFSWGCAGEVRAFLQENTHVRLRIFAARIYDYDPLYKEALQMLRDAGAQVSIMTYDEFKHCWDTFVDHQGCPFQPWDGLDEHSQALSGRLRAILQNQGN
A3A conf: APOBEC3A deaminase inhibitors, retest, confirmation, selectivity assay for APOBEC3G inhibitor project, biochemical, single concentration, fluorescence readout; shares compounds with APOBEC3A inh; recombinant A3A, ssDNA deaminase UDG fluorescence assay; inhibition, % at 20 µM; 63% of 1,400 active; AID 493151, 2011;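 active means inhibition reaching a set limit, 80% of the first screen's cutoff, at 20 µM in any replicate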;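 further: plate controls were DMSO wells with A3A for no effect and wells lacking A3A enzyme for full effect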
UDG A3A counter: E. coli UDG inhibitors, confirmation, counter-screen for APOBEC3A inhibitor project, biochemical, single concentration, fluorescence, FAM/TAMRA oligo; shares compounds with APOBEC3A inh; UDG counterscreen, FAM/TAMRA uracil oligo fluorescence; inhibition, % at 20 µM; 1,000 tested, under 10 active; call rule not given here
* = called active by the depositor.

`O=C(O)COc1ccccc1C=NNC(=O)CSc1nc2ccccc2c(=O)n1-c1ccc(Cl)cc1` gave UCH37 inh 2.
Screening CC1(C)CC(N2CCN(c3ccccc3)CC2)=CC(=[N+]2CCCC2)C1 returned PolyA inhibitor -4, Arrestin-AP2 inh -1, UCH37 inh 7, APOBEC3G inh 18, AHR activator -2, APOBEC3A inh 44*, A3A conf 66* and UDG A3A counter -5.
`CC(C)Cn1c(N)c(C(=O)COC(=O)c2cc(F)cc(F)c2)c(=O)n(C)c1=O` gave PolyA inhibitor -14, Arrestin-AP2 inh 21, UCH37 inh -1, APOBEC3G inh -1, AHR activator -1 and APOBEC3A inh 7.
`Cc1cc(C)nc(/N=c2/ssnc2Cl)c1` gave PolyA inhibitor -51, Arrestin-AP2 inh 1, APOBEC3G inh 3, AHR activator 14 and APOBEC3A inh -3.
Screening CC(=NNC(=O)CNS(=O)(=O)c1ccccc1)c1ccc(Br)cc1 returned UCH37 inh 2.
For CCn1c(SCC(=O)O)nc2sc3c(c2c1=O)CCC3 the results were PolyA inhibitor 0, Arrestin-AP2 inh -8, UCH37 inh 6, APOBEC3G inh 17, AHR activator 1, APOBEC3A inh 54*, A3A conf 48* and UDG A3A counter 6.
`Cc1cccc(NC(=O)c2cccc(NC(=O)c3ccccc3)c2)n1` gave PolyA inhibitor 3, Arrestin-AP2 inh 11, UCH37 inh 3, APOBEC3G inh 4, AHR activator 34 and APOBEC3A inh -8.
O=C(O)c1cc(C(=O)O)cc(-c2ccc(/C=c3/sc4nc5ccccc5n4c3=O)o2)c1 was read as Arrestin-AP2 inh 16.
Screening COc1ccc(CCCc2nnc(SCC(=O)Nc3ccc(C)c(C)c3)o2)cc1 returned PolyA inhibitor 6, Arrestin-AP2 inh -11, UCH37 inh 2, APOBEC3G inh 27, AHR activator 5, APOBEC3A inh 50*, A3A conf 72* and UDG A3A counter 4.
Screening Nc1nnn(CC(=O)NN=Cc2ccccc2)n1 returned UCH37 inh 4.
Screening O=C(N/N=C\C=C\c1ccc2c(c1)OCO2)c1cccnc1 returned Arrestin-AP2 inh 25, APOBEC3G inh -4, AHR activator 68*, APOBEC3A inh 45*, A3A conf 1 and UDG A3A counter 3.
`CN1CCN(S(=O)(=O)c2ccc(C3CCCCC3)cc2)CC1` gave Arrestin-AP2 inh 0, UCH37 inh 4, APOBEC3G inh 8, APOBEC3A inh 45*, A3A conf 50* and UDG A3A counter 1.
`CN1/C(=C/c2cccc[n+]2C)Sc2ccccc21` gave PolyA inhibitor -10, Arrestin-AP2 inh -33, UCH37 inh 12, APOBEC3G inh 21, AHR activator -4, APOBEC3A inh 62*, A3A conf 87* and UDG A3A counter -1.
`Cc1cc(C(=O)NN=Cc2cccc(Cl)c2Cl)no1` gave UCH37 inh 2.
`CC(C)[N+](C)(C)CC#CC(O)(c1ccccc1)c1ccccc1` gave PolyA inhibitor 27, Arrestin-AP2 inh -6, UCH37 inh 3, APOBEC3G inh 26, AHR activator 3, APOBEC3A inh 65*, A3A conf 73* and UDG A3A counter -3.
Nn1c(SCC(=O)Nc2ccc3c(c2)OCCO3)nnc(CCC(=O)O)c1=O was read as PolyA inhibitor 12, Arrestin-AP2 inh -21, UCH37 inh -3, APOBEC3G inh 16, AHR activator 2, APOBEC3A inh 74*, A3A conf 60* and UDG A3A counter 2.
CCOc1ccc(OC(=O)c2cccc(S(=O)(=O)N3CCN(C)CC3)c2)cc1 was read as PolyA inhibitor -9, Arrestin-AP2 inh -9, UCH37 inh 1, APOBEC3G inh 6, AHR activator 1, APOBEC3A inh 60* and A3A conf 18.
For CSc1ccc(C2NC(=O)c3c(sc4c3CCN(C)C4)N2)cc1 (stereo unspecified) the results were PolyA inhibitor 6, Arrestin-AP2 inh 7, UCH37 inh -10, APOBEC3G inh -18, AHR activator 22 and APOBEC3A inh -5.
Cc1oc(N=Cc2ccc(O)cc2O)c(C#N)c1C was read as UCH37 inh 4.
Screening COc1ccc(N(CC(=O)NCC(C)C)S(=O)(=O)c2ccccc2)cc1 returned PolyA inhibitor -15, Arrestin-AP2 inh 5, UCH37 inh 4, APOBEC3G inh 9, AHR activator 1, APOBEC3A inh 41* and A3A conf 10.
Screening O=C(CNC(=O)c1ccccc1F)NN=Cc1cc(Br)ccc1OCc1ccccc1 returned UCH37 inh 6.
O=C(Nc1ccon1)Nc1ccc(F)cc1F was read as PolyA inhibitor -7, Arrestin-AP2 inh -7, UCH37 inh 2, APOBEC3G inh 4, AHR activator 0 and APOBEC3A inh 6.
For CCOC(=O)C(C#N)=NNc1ccc(S(=O)(=O)N2CCc3ccccc32)cc1 the results were UCH37 inh 5.
`O=C(Nc1nc(-c2ccco2)c(-c2ccco2)s1)C1CC(=O)N(c2ccc3c(c2)OCCO3)C1` (stereo unspecified) gave PolyA inhibitor 2, Arrestin-AP2 inh 22, UCH37 inh -2, APOBEC3G inh 27, AHR activator 5, APOBEC3A inh 49*, A3A conf 37* and UDG A3A counter -4.
For S=c1[nH]nc(C2CCCCC2)n1N=Cc1c(Cl)cccc1Cl the results were UCH37 inh 3.
